For data set [1], the system named is MG-63. The data set can be described thus: Prodrug conversion in human MG63 cells assessed as formation of deuterium 1a-methyl-7a-((2E,6E,10E)-3,7,11,15-tetramethylhexadeca-2,6,10,14-tetraenyl)naphtho[2,3-b]oxirene-2,7(1aH,7aH)-dione at 1 uM for 24 hrs by LC-APCI-MS/MS analysis. To be noted: mg-63, 24 h. Type of data set: ADME, cell-based. The essentials:
(§1)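 MG-63 human osteosarcoma cells incubated with compound at a final 1.0 μM, 37 °C, 24 h. Cellular vitamin K compounds extracted with hexane. Converted menaquinone-4 and its epoxide quantified by LC-APCI-MS/MS. Three independent experiments; mean ± SD.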

Data set [2] relates to MG-63. The data set is described as follows: Prodrug conversion in human MG63 cells assessed as formation of MK-4 at 1 uM for 24 hrs by LC-APCI-MS/MS analysis. The class given is ADME, cell-based. To be noted: mg-63, 24 h. The essentials:
as §1

The subject of data set [3] is MG-63. The data set can be described thus: Prodrug conversion in human MG63 cells assessed as formation of deuterium 2-methyl-3-((2E,6E,10E)-3,7,11,15-tetramethylhexadeca-2,6,10,14-tetraenyl)naphthalene-1,4-dione at 1 uM for 24 hrs by LC-APCI-MS/MS analysis. Type of data set: ADME, cell-based. To be noted: mg-63, 24 h. The essentials: as §1
Data set [4] has as its target T1, Nuclear receptor subfamily 1 group I member 2 (Homo sapiens, UniProt O75469).
T1 sequence (O75469 whole entry): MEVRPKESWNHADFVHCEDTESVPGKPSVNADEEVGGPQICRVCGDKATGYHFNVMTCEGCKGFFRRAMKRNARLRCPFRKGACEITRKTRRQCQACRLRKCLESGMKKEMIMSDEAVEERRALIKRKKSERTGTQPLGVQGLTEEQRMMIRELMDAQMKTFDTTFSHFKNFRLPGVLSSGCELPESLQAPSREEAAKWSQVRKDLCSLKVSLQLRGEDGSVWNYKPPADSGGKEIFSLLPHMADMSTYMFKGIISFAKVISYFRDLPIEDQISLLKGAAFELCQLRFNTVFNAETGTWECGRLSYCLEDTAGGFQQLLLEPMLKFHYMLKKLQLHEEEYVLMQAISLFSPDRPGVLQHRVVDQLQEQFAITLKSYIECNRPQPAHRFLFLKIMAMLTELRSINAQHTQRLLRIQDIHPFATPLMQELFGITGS
The data set is described as follows: (§2) Induction of human SXR transcriptional activity expressed in human HepG2 cells coexpressing GAL4 at 5 X 10^-6 M after 48 hrs by luciferase reporter gene assay relative to vehicle-treated control. Type of data set: cell-based. To be noted: hepg2, 48 h, 5 µM. A digest of the protocol: (§3)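 HepG2 cells (2 × 10^5 per well), maintained in Eagle's modified medium with 10% FCS and 1% each penicillin/streptomycin, transfected with pM-SXR (GAL4 fusion), pGVP2-GAL2 reporter and pRL-CMV. 24 h after transfection, treated in fresh medium with compound or ethanol vehicle for 48 h. Dual-luciferase read-out, firefly normalized to Renilla. Three independent experiments; mean ± SD.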

In data set [5] the target is T2, SXR (nuclear receptor subfamily 1 group I member 2) (Homo sapiens, UniProt O75469).
T2 sequence (O75469 whole entry): T1 sequence (O75469 whole entry)
Described as §2. Type of data set: cell-based. To be noted: HepG2 cells expressing human SXR and GAL4, read-out: FC. The essentials: as §3

Turning to `[2H]c1c([2H])c([2H])c2c(c1[2H])C(=O)C(C/C=C(\C)CC/C=C/CC/C=C(\C)CCC=C(C)C)=C(C([2H])([2H])[2H])C2=O`, the Drug metabolism entry with MG-63 [1], in the data set on MG-63 [2] and with MG-63 [3] was “Active” in each case. In addition, the outcome in data set [4] was Active.

For `[2H]c1c([2H])c([2H])c2c(c1[2H])C(=O)C(C/C=C(\C)CC([2H])([2H])/C=C(/CC/C=C(\C)CCC=C(C)C)C([2H])([2H])[2H])=C(C([2H])([2H])[2H])C2=O`, the Drug metabolism result with MG-63 [1], with MG-63 [2] and in the data set on MG-63 [3] was “Active” throughout.

For the compound `[2H]c1c([2H])c([2H])c2c(c1[2H])C(=O)C(C/C=C(\C)CC/C=C(\C)CC/C=C(\C)CC/C=C/C)=C(C([2H])([2H])[2H])C2=O`, the Drug metabolism result in the data set on MG-63 [1], in the data set with MG-63 [2] and with MG-63 [3] was “Active” each time. The result in data set [4] was Active.

In the case of `[2H]c1c([2H])c([2H])c2c(c1[2H])C(=O)C(C/C=C(\C)CC/C=C(\C)CC/C=C(\C)CCC=C(C)C)=C(C([2H])([2H])[2H])C2=O`, the fold induction at 48 h, 5 µM in data set [5] worked out at 7.

`[2H]c1c([2H])c([2H])c2c(c1[2H])C(=O)C(C/C=C/CC/C=C(\C)CC/C=C(\C)CCC=C(C)C)=C(C([2H])([2H])[2H])C2=O`: the Drug metabolism result in the data set on MG-63 [1], with MG-63 [2] and in the data set with MG-63 [3] was “Active” each time. Besides, the result in data set [4] was Active.

As to `[2H]c1c([2H])c([2H])c2c(c1[2H])C(=O)C(C/C=C(\C)CC/C=C(\C)CC/C=C/CCC=C(C)C)=C(C([2H])([2H])[2H])C2=O`, the Drug metabolism result in the data set on MG-63 [1], in the data set on MG-63 [2] and in the data set with MG-63 [3] was “Active” each time. Besides, the result in data set [4] was Active.

As for `[2H]c1c([2H])c([2H])c2c(c1[2H])C(=O)C(CCC(C)CCCC(C)CCCC(C)CCCC(C)C)=C(C([2H])([2H])[2H])C2=O` (centres undefined), the Activity result in data set [4] is on record as “Not Active”.

Regarding `[2H]c1c([2H])c([2H])c2c(c1[2H])C(=O)C(C/C=C(\C)CCCC(C)CCCC(C)CCCC(C)C)=C(C([2H])([2H])[2H])C2=O` (centres undefined), the Activity result in data set [4] is given as “Not Active”.

For the compound `[2H]c1c([2H])c([2H])c2c(c1[2H])C(=O)C(C/C=C(\C)CCCC(C)CCCC(C)CCC=C(C)C)=C(C([2H])([2H])[2H])C2=O` (centres undefined), in data set [4], the Activity entry is on record as “Not Active”.

Turning to `[2H]c1c([2H])c([2H])c2c(c1[2H])C(=O)C(C/C=C(\C)CCCC(C)CC/C=C(\C)CCC=C(C)C)=C(C([2H])([2H])[2H])C2=O` (centres undefined), in data set [4], the outcome was Active.

The values are drawn from ChEMBL document CHEMBL2021905, “Structure-activity relationship of novel menaquinone-4 analogues: modification of the side chain affects their biological activities” (J Med Chem, 2012).
